PKD1 kinase inh – PKD1 (human) kinase inhibition. Q15139. AID 797. PKD1 kinase fluorescence polarization assay. 0.056% of 200,000 active. inhibition, % (no concentration beside the values)
Target sequence (Q15139 whole entry, looked up): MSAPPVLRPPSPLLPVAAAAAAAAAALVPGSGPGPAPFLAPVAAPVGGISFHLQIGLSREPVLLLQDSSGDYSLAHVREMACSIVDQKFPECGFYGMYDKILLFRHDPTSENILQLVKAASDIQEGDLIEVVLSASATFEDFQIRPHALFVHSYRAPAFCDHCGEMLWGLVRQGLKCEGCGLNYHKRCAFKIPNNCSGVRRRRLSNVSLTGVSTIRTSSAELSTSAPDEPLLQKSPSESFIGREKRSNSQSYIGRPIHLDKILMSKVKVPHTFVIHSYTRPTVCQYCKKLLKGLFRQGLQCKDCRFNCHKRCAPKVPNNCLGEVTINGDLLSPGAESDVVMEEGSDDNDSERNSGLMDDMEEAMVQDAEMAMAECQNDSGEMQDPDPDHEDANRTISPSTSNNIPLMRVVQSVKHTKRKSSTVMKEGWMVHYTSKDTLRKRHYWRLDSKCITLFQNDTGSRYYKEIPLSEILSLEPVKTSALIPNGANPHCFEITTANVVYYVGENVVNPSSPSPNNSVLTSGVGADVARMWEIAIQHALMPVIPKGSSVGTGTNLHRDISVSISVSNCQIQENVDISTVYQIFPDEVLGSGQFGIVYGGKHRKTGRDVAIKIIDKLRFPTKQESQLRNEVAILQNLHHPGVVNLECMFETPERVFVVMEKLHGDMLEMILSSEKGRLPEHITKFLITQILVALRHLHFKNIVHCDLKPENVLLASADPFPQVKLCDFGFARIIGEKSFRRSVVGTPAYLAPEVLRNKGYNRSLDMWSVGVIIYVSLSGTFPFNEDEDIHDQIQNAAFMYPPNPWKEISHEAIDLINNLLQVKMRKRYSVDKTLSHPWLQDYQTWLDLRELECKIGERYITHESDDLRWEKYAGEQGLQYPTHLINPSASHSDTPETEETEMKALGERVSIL
Lmaj promast – inhibitors of Leishmania major promastigote growth; Leishmania major promastigotes, resazurin fluorescence viability; 9% of 200,000 active; inhibition, % at 10 µM;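 further: promastigotes grown with compound for 44 hours at 28 °C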
GSH bead fluor – compound fluoresces at 488/530 nm on GSH beads; GSH beads flow cytometry, compound fluorescence 488/530 nm; active compounds read high; fluorescence (KMESF) at 10 µM; 0.25% of 190,000 active; AID 1776; in the data active means fluorescence above about 89;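 further: glutathione beads carrying GST-tagged Bcl family fusion proteins plus one bare bead set; values are compound well signal with DMSO vehicle wells as background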
ABCG2 block – inhibitors of human ABCG2 transporter, ABCB1 counter-screen; Q9UNQ0; IgMXP3 cells, JC-1 efflux, flow cytometry; inhibition, % at 6.6 µM; 0.1% of 190,000 active;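 active means inhibition above 80%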;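 further: 0% = DMSO and 100% = nicardipine control wells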
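Times: 10 min at 25 °C | Test system: Two drug-resistant human cell lines, ABCG2 and ABCB1 | Quantity: 3 million cells/mL final, two lines in 1:1 ratio | Signal: Flow cytometry, 530 nm JC-1 signal | Dosing: Compound at 6.6 µM | Controls: Nicardipine and DMSO wells | Reagent: JC-1 as fluorescent efflux pump substrate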
ABCB1 block – blocks JC-1 efflux by human ABCB1 transporter. inhibition, % at 6.6 µM. AID 1326. CCRF-Adr cells, flow cytometry. 0.067% of 190,000 active; in the data active means inhibition above about 40%;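 further: 0% = vehicle and 100% = reference inhibitor; higher value means more JC-1 retained so stronger ABCB1 efflux block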
Avidin bead fluor – avidin bead compound fluorescence profile. fluorescence (KMESF) at 10 µM. AID 1775. 0.38% of 220,000 active. Avidin beads, compound fluorescence 488/530 nm, flow cytometry; active compounds read high; in the data active means fluorescence above about 47
Lmaj promast 1uM – inhibitors of Leishmania major promastigote growth, repeat at 1 uM; shares compounds with Lmaj promast; L. major promastigote growth, resazurin fluorescence, 48 h; inhibition, % at 1 µM; 13% of 1,100 active; AID 1258;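 active means inhibition above about 50% in both repeat tests, limit read from the data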
ABCB1 confirm – inhibits human ABCB1 efflux, confirmed at single point | CCRF-Adr cells, JC-1 efflux, flow cytometry | inhibition, % at 6.6 µM | shares compounds with ABCG2 block | AID 1451 | 7% of 270 active;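 active means inhibition of pump activity above 50%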;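 further: 0% = DMSO and 100% = nicardipine full pump inhibition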
ABCG2 single pt – confirmation of human ABCG2 transporter inhibitors, ABCB1 counter-screen; shares compounds with ABCG2 block; inhibition, % at 6.6 µM; IgMXP3 cells, JC-1 efflux, flow cytometry; 6% of 270 active;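 active means inhibition above 50%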;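 further: 0% = DMSO wells and 100% = nicardipine pump inhibitor wells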
IgMXP3 autofluor – IgMXP3 autofluorescence flag for ABCG2 confirmation. 30% of 270 active. IgMXP3 cells, compound autofluorescence 488/530 nm, flow; active compounds read high. AID 1480. fluorescence at 6.6 µM. shares compounds with ABCG2 block;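 active means fluorescence in ABCG2-expressing cells above the plate's control-well mean plus 3 SD, cut at about 15 in these data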;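 further: median cell fluorescence with compound minus that of DMSO-treated control cells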
CCRF autofluor – CCRF-Adr autofluorescence flag for ABCB1 confirmation; shares compounds with ABCG2 block; CCRF-Adr cells, compound autofluorescence 488/530 nm, flow cytometry; active compounds read high; fluorescence at 6.6 µM; 30% of 270 active; AID 1483;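 active means fluorescence beyond the plate control mean plus 3 SD, with a fluorescence-to-maximum score over 2, cut at about 25 in these data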
An asterisk follows results filed as active; · = no result given. Shown is part of a subset that was picked to be rich in hits. Unless noted, no stated cut-off is given here; in the data, active means inhibition above about 50%; inactive means the rest.

SMILES | PKD1 kinase inh | Lmaj promast | GSH bead fluor | ABCG2 block | ABCB1 block | Avidin bead fluor | ABCB1 confirm | ABCG2 single pt | IgMXP3 autofluor | CCRF autofluor | others
CCn1cc(C(=O)OCc2ccc(F)cc2)c(=O)c2ccc(C)nc21 | -7 | 50* | 22 | 4 | 1 | 24 | · | · | · | · | Lmaj promast 1uM=-2
COC(=O)C1=C(C)NC(C)=C(C(=O)OC)C1C(=O)OC(C)C(=O)c1ccccc1 (stereo not given) | 0 | 3 | 16 | 2 | 0 | 10 | · | · | · | ·
Cc1ccc([N+](=O)[O-])cc1N=Nc1c(-c2ccc([N+](=O)[O-])cc2)[nH]n(C(N)=S)c1=O | -1 | 88* | 26 | -2 | 0 | 8 | · | · | · | · | Lmaj promast 1uM=-5
COc1ccc(NC(=O)CN2CCN(C3c4ccccc4-c4ccccc43)CC2)c(OC)c1 | 0 | 44 | 27 | 76 | 22 | 36 | 35 | 25 | -0.44 | -0.39
Cc1cc(N2CCCCC2)ccc1[N+](=O)[O-] | -16 | 34 | 11 | 84* | 2 | 15 | 1 | 8 | 0.76 | 2.4
CCCCn1c(O)c(N=Nc2ccccn2)c2ccccc21 | -5 | 66* | 6 | 79 | 2 | 9 | 0 | 51* | 1.3 | 15
N#C/C(=C\c1cccc(O)c1)C(=O)Nc1ccc2c(c1)OCCO2 | · | · | · | · | · | 2 | · | · | · | ·
COc1ccc2nc(SCc3ccccc3C)nc(C)c2c1 | -8 | -4 | 12 | 90* | 2 | 21 | 6 | 45 | 16* | 7.1
COc1ccc(C(=O)/C=C/c2ccccc2)c(OC)c1 | 2 | 66* | 20 | 7 | 0 | 6 | · | · | · | · | Lmaj promast 1uM=10
O=S(=O)(c1ccc(F)cc1)N1CCN(CC(O)COCc2cccs2)CC1 (stereo not given) | 7 | -10 | 48 | 1 | 1 | 14 | · | · | · | ·
Nc1c(-c2ccccc2)c(CSc2nc3ccccc3[nH]2)nn1-c1ccc(Cl)cc1 | 2 | 97* | 5 | 28 | 43* | 11 | 29 | 25 | -0.69 | -3
CCOc1nc(-c2ccccc2)ccc1-c1noc(COC)n1 | -11 | 24 | 17 | 76 | 1 | 34 | -1 | 27 | 4 | 3.8
c1ccc(-c2nc3nonc3nc2-c2ccccc2)cc1 | 4 | 84* | 41 | 1 | -1 | 6 | · | · | · | · | Lmaj promast 1uM=-17
Nc1c(C(=O)C2CC2)sc2nc(-c3cccs3)cc(C(F)(F)F)c12 | -11 | -3 | 24 | 35 | 42* | 38 | -87 | -7 | 92* | 271*
CCCCSc1nnc(-c2ccc(C)cc2)c2ccccc12 | -11 | 91* | 4 | 92* | 3 | 16 | 25 | 40 | -2.2 | -4.4 | Lmaj promast 1uM=5
Cn1cc(Cl)c(C(=O)N/N=C/c2ccc(OS(=O)(=O)c3ccccc3)cc2)n1 | -1 | 3 | 40 | 2 | 0 | 6 | · | · | · | ·
Cc1ccc(NC(=O)c2ccc(OC(=O)COc3cccc(Cl)c3)cc2)cc1 | -4 | -11 | 9 | 2 | 1 | 3 | · | · | · | ·
Cc1c(Cl)c([N+](=O)[O-])nn1CCCC(=O)Nc1cc(Oc2ccccc2)cc([N+](=O)[O-])c1 | 1 | 9 | 12 | 85* | 2 | 26 | 18 | 31 | -0.99 | -1.8
Cn1c(NCc2ccco2)nc2c1c(=O)n(Cc1ccc(Cl)cc1)c(=O)n2C | -2 | -6 | 21 | 36 | 2 | 18 | · | · | · | ·
COc1cccc(COc2ccccc2C2Nc3ccc(Br)cc3C(=O)N2NC(=O)c2ccncc2)c1 (stereo not given) | 7 | 100* | 35 | 36 | -2 | 8 | · | · | · | · | Lmaj promast 1uM=-20
COc1ccccc1CNC(=O)/C=C/c1cc2c(cc1Br)OCO2 | -10 | -5 | 30 | 5 | 0 | 12 | · | · | · | ·
Cc1ccc(F)c(NC(=O)/C(C#N)=C(\O)c2ccc(C(C)(C)C)cc2)c1 | -5 | 0 | 17 | 0 | -1 | 10 | · | · | · | ·
CCc1cccc(C)c1NC(=S)N(CCCN1CCOCC1)Cc1cccnc1 | 1 | 12 | 12 | 0 | 0 | 11 | · | · | · | ·
CCOc1ccc(OCC)c(NC(=O)CN2CCN(c3ccc(C)cc3C)CC2)c1 | -15 | 7 | 19 | 81* | 3 | 33 | 11 | 32 | 8.8 | -1.8
O=C(Cn1c(=O)c2c(ncn2Cc2ccccc2)n(Cc2ccccc2)c1=O)NC1CC1 | 5 | -4 | 29 | -1 | -2 | 7 | · | · | · | ·
SMILES | PKD1 kinase inh | Lmaj promast | GSH bead fluor | ABCG2 block | ABCB1 block | Avidin bead fluor | ABCB1 confirm | ABCG2 single pt | IgMXP3 autofluor | CCRF autofluor | others
NC(=S)N=Nc1c(O)[nH]c2ccc(F)cc12 | 6 | -3 | 7 | 80 | 0 | 24 | 0 | 21 | -1.9 | -3.8
CCCc1nc2ccccc2c(C(=O)OC(C)C(=O)NCc2ccc3c(c2)OCO3)c1CC (stereo not given) | -1 | 13 | 15 | 18 | 10 | 16 | · | · | · | ·
COc1ccccc1N1Cc2ccccc2C1 | -5 | 91* | 11 | 0 | 0 | 33 | · | · | · | · | Lmaj promast 1uM=-10
COc1cc2c(cc1NC(=O)/C=C/c1ccccc1)oc1ccccc12 | 9 | 10 | 30 | 32 | -2 | 16 | · | · | · | ·
CN(C)c1ccc(/C=c2\sc3nc(-c4ccccc4)nn3c2=O)cc1 | -50 | -6 | 16 | 63 | 46* | 8 | 15 | 15 | 80* | 61*
Cc1nn(Cc2c(F)c(F)c(F)c(F)c2F)c(C)c1NC(=O)c1cccc(COc2ccc(Cl)cc2)c1 | 0 | -2 | 12 | 12 | 4 | 11 | · | · | · | ·
O=C(CCCSc1nnc(SCCCC(=O)c2ccc(F)cc2)s1)c1ccc(F)cc1 | -3 | 4 | 9 | 1 | 1 | 6 | · | · | · | ·
O=C(NCc1ccccn1)Nc1ccc(Cl)c(Cl)c1 | 3 | 0 | 22 | 70 | 1 | 38 | 0 | 23 | -1.3 | -2.1
CCOC(=O)N1CCN(C(=O)Cc2ccc(Cl)cc2)CC1 | -7 | -6 | 7 | 1 | 0 | 10 | · | · | · | ·
C=CC[N+](C)(C)CCCNC(=O)/C=N/O | -4 | 73* | 4 | 21 | 2 | 14 | · | · | · | · | Lmaj promast 1uM=-8
CC(=O)c1c(-c2ccc(C)cc2)nc2c3ccccc3ccn12 | -1 | 59* | 15 | 37 | 1 | 11 | · | · | · | · | Lmaj promast 1uM=43
CCOc1ccccc1NC(=O)CCCn1cc([N+](=O)[O-])cn1 | 4 | -1 | 14 | 3 | 1 | 22 | · | · | · | ·
O=[N+]([O-])c1ccccc1-c1nc(-c2ccc(Br)o2)no1 | -2 | 31 | 11 | 90* | 2 | 14 | 2 | 28 | -0.34 | 0.61

High-throughput results as filed in PubChem.
